Source: ChEMBL document CHEMBL4033676, “Design, synthesis and biological evaluation of 3,4-dihydro-2(1H)-quinoline-O-alkylamine derivatives as new multipotent cholinesterase/monoamine oxidase inhibitors for the treatment of Alzheimer's disease” (Bioorg Med Chem, 2017)

Legend:
Rattus norvegicus = species on record: Rattus norvegicus; test: Selectivity index, ratio of IC50 for rat serum BuChE to IC50 for 5% rat cortex homogenate AChE
[1] = molecular target: T1, Amine oxidase [flavin-containing] B (Homo sapiens, UniProt P27338); test: biochemical; assay type: cell-based
T1 sequence (P27338 whole entry): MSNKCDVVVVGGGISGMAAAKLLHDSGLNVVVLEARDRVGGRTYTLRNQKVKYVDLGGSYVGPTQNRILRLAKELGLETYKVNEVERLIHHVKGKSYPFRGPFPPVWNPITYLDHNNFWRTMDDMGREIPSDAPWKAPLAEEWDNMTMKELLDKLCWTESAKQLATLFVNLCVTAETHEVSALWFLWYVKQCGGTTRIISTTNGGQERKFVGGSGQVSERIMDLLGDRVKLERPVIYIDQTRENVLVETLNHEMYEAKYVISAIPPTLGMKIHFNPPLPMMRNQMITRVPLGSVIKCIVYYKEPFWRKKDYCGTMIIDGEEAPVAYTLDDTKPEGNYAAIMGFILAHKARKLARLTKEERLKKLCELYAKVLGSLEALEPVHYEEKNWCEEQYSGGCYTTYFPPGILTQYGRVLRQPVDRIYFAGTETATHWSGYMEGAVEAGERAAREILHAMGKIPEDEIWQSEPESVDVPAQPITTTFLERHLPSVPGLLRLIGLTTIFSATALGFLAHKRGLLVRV

[2] = Selectivity index, ratio of IC50 for equine serum BuChE to IC50 for electric eel AChE
Homo sapiens = species on record: Homo sapiens; test: Selectivity index, ratio of IC50 for recombinant human MAO-B to IC50 for recombinant human MAO-A
[3] = molecular target: T2, Amine oxidase [flavin-containing] A (Homo sapiens, UniProt P21397); test: Inhibition of recombinant human MAO-A expressed in baculovirus infected BTI insect cells using kynuramine as substrate after 30 mins by fluorescence assay
T2 sequence (P21397 whole entry): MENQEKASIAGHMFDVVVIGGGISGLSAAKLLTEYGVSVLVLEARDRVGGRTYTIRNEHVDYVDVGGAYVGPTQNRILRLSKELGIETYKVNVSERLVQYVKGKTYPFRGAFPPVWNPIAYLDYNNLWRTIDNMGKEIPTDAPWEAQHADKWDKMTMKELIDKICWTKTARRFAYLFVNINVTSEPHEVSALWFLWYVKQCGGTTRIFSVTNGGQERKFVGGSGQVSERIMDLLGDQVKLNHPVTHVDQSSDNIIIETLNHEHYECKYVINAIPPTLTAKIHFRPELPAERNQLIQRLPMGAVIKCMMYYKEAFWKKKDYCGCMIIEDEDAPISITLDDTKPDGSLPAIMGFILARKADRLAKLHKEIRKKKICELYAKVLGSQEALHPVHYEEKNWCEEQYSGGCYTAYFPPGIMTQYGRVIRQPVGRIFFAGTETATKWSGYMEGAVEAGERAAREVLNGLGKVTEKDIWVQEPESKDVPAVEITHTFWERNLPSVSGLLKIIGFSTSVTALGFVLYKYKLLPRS

Cholinesterase = Cholinesterase (Equus caballus, UniProt P81908); test: Inhibition of equine serum BuChE using butyrylthiocholine chloride as substrate after 15 mins by Ellman's method
Summary of the method: (§1)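 Ellman assay. Equine serum or rat serum BuChE pre-incubated with test compound at various concentrations (DMSO <1%) in 0.1 M phosphate buffer pH 8.0 for 15 min at 37°C. DTNB (0.2%) added, absorbance read at 412 nm. Inhibition % = (1−Ai/Ac)×100. IC50 is the mean of three independent experiments, each run in triplicate.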

Acetylcholinesterase [4] = molecular target: T3, Acetylcholinesterase (Rattus norvegicus, UniProt P37136)
T3 sequence (P37136 whole entry): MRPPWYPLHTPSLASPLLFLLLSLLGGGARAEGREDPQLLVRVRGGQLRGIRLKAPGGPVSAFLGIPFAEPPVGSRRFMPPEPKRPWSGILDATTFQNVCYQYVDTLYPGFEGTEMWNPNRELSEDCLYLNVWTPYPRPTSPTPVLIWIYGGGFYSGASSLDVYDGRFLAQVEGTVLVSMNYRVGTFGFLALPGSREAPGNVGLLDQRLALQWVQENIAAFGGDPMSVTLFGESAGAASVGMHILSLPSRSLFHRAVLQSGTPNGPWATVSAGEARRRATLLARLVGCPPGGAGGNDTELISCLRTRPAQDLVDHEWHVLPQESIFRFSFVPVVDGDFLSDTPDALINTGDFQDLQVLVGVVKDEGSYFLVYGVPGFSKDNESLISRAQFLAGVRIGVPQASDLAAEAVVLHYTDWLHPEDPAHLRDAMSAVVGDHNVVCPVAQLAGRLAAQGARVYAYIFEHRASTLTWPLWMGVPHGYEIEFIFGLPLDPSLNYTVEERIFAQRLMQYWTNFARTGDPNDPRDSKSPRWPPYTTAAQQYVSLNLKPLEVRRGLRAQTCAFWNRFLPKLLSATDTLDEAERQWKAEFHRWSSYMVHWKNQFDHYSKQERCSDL

Acetylcholinesterase [5] = molecular target: Acetylcholinesterase (Electrophorus electricus, UniProt O42275); test: Inhibition of electric eel AChE using acetylthiocholine chloride as substrate after 15 mins by Ellman's method
[6] = Inhibition of rat serum BuChE using butyrylthiocholine chloride as substrate after 15 mins by Ellman's method; summary of the method: as §1
physchem = details: PAMPA

Sequence of Acetylcholinesterase (Electrophorus electricus, UniProt O42275) (O42275 whole entry): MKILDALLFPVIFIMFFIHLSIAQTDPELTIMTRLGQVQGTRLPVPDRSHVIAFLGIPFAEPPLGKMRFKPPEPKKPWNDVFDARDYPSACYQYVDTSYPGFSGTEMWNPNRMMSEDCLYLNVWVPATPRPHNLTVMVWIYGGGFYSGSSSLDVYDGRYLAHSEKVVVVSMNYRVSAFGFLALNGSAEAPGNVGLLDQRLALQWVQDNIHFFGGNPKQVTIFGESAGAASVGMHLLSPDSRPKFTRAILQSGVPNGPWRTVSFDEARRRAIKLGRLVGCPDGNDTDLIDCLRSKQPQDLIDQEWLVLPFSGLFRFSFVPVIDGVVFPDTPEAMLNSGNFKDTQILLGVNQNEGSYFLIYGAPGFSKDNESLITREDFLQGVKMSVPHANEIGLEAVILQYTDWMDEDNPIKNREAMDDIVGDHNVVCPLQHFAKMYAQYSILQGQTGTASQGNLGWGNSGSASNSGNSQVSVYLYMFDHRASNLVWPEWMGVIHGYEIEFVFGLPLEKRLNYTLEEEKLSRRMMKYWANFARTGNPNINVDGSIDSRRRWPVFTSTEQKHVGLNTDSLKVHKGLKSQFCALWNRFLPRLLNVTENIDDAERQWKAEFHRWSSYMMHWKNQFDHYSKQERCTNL
Sequence of Cholinesterase (P81908 whole entry): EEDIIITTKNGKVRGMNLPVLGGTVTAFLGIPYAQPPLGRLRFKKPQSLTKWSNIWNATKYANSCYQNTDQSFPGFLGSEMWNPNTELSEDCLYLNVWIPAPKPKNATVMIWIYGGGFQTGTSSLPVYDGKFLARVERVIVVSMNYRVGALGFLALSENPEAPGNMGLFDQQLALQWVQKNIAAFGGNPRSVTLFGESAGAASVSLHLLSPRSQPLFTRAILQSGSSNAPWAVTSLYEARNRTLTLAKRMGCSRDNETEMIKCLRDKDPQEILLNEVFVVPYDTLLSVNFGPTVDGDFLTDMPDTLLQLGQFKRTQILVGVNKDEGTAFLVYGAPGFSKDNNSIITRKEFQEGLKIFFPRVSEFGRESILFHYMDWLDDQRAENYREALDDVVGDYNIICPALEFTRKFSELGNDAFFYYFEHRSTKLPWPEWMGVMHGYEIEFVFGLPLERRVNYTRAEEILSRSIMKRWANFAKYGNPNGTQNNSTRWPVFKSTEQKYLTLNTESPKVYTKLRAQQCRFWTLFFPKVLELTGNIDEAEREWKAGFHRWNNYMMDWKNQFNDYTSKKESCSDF

| Papp at 18 h, 100 ug/ml (physchem) | Compound | Ratio IC50 (Rattus norvegicus) | IC50 [1] | Ratio IC50 [2] | Ratio IC50 (Homo sapiens) | IC50 [3] | IC50 (Cholinesterase) | IC50 (Acetylcholinesterase [4]) | IC50 (Acetylcholinesterase [5]) | IC50 [6] |
| --- | --- | --- | --- | --- | --- | --- | --- | --- | --- | --- |
| – | O=C1CCc2ccc(OCCCN3CCC(N4CCCC4)CC3)cc2N1 | 1.3 | 19.2 µM | 6.9 | 2 | 9.6 µM | 39.6 µM | 16 µM | 5.8 µM | 21.5 µM |
| – | O=C1CCc2ccc(OCCCCCN3CCN(Cc4ccccc4)CC3)cc2N1 | 1.9 | 6.5 µM | 1.3 | 2.7 | 2.4 µM | 12.7 µM | 15.7 µM | 10 µM | 29.6 µM |
| – | CC(C)N1CCN(CCCOc2ccc3c(c2)NC(=O)CC3)CC1 | 0.7 | 26.1 µM | 3.3 | 2.8 | 9.4 µM | 20 µM | 14 µM | 6.2 µM | 10.2 µM |
| – | CCN(CC)CCCCCOc1ccc2c(c1)NC(=O)CC2 | 0.4 | 8.5 µM | 2.7 | 0.7 | 11.4 µM | 21.9 µM | 34.1 µM | 8.2 µM | 14.7 µM |
| – | O=C1CCc2ccc(OCCCCCN3CCN(c4ccccn4)CC3)cc2N1 | 1.6 | 20.3 µM | 0.4 | 1.6 | 13 µM | 6.2 µM | 28.4 µM | 15.6 µM | 44.6 µM |
| 0.72 to 2.5 ×10⁻⁶ cm/s | CN1C(C(=O)Nc2ccccn2)=C(O)c2ccccc2S1(=O)=O [PIROXICAM] | – | – | – | – | – | – | – | – | – |
| – | O=C1CCc2ccc(OCCCCN3CCc4ccccc4C3)cc2N1 | 0.7 | 6.9 µM | 0.4 | 1.4 | 4.9 µM | 3.8 µM | 18.2 µM | 10.1 µM | 12.4 µM |
| – | CCN(CC)CCCOc1ccc2c(c1)NC(=O)CC2 | 1.1 | 18.6 µM | 2.7 | 2.2 | 8.4 µM | 29.7 µM | 19.2 µM | 11.2 µM | 20.5 µM |
| – | CCN(CC)CCCCCCOc1ccc2c(c1)NC(=O)CC2 | 0.6 | 8.6 µM | 2.2 | 1.6 | 5.4 µM | 29.5 µM | 41.9 µM | 13.3 µM | 24.3 µM |
| – | O=C1CCc2ccc(OCCCCCCN3CCN(c4ccccn4)CC3)cc2N1 | 1.4 | 11.3 µM | 0.2 | 2 | 5.6 µM | 4.1 µM | 34.1 µM | 19.1 µM | 48.2 µM |
| – | O=C1CCc2ccc(OCCCN3CCN(c4ccccn4)CC3)cc2N1 | 2 | 18 µM | 1.5 | 17.1 | 1.1 µM | 14.4 µM | 20 µM | 9.6 µM | 39 µM |
| 5.1 to 5.3 ×10⁻⁶ cm/s | Clc1cccc(Cl)c1N=C1NCCN1 [CLONIDINE] | – | – | – | – | – | – | – | – | – |
